These results are taken from ChEMBL document CHEMBL3797146, “FimH Antagonists: Phosphate Prodrugs Improve Oral Bioavailability” (J Med Chem, 2016).

Data set [1] can be described thus: Stability in fed state simulated gastric fluid assessed as parent compound remaining in absence of pepsin after 2 hrs. It is filed as ADME, tissue-based, Stomach. As to conditions: fed state simulated gastric fluid without pepsin; read-out: Stability; call rule not given here. Summed up:
(§1)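 Compound incubated for 120 min in fasted- or fed-state simulated gastric fluid, in simulated gastric fluid, or in buffer sGF (sGF prepared without pepsin), with water as reference medium. Remaining compound is expressed as percent of the t=0 concentration, as the mean of triplicates ± SD.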

A short description of data set [2]: Stability in simulated gastric fluid assessed as parent compound remaining in absence of pancreatin after 2 hrs. It is filed as ADME, tissue-based, Stomach. Particulars: simulated gastric fluid without pancreatin; read-out: Stability.
Data set [3] is described as follows: Stability in fasted state simulated gastric fluid assessed as parent compound remaining in absence of pepsin after 2 hrs. As to conditions: fasted state simulated gastric fluid without pepsin; read-out: Stability. In kind it is ADME, tissue-based, Stomach. Summed up:
as §1

Data set [4] can be described thus: Stability in water assessed as parent compound remaining in absence of pancreatin after 2 hrs. In kind it is physicochemical. As to conditions: read-out: Stability.
Data set [5] in a line: Stability in fed state simulated gastric fluid assessed as parent compound remaining in absence of pancreatin after 2 hrs. In kind it is ADME, tissue-based, Stomach. Particulars: fed state simulated gastric fluid without pancreatin; read-out: Stability.
A short description of data set [6]: Stability in buffer simulated gastric fluid assessed as parent compound remaining in absence of pepsin after 2 hrs. It is filed as ADME, tissue-based, Stomach. As to conditions: buffer simulated gastric fluid without pepsin; read-out: Stability. Summed up: as §1
Data set [7] in a line: AUC (0 to 24 hrs) in C3H/HeN mouse urine assessed as compound 4 level at 10 mg/kg, po administered as single dose by LC-MS method. In kind it is ADME, organism-based. The arrangement: dose 10 mg/kg, time < 24 hr, route oral. Particulars: in vivo. Summed up:
(§2)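 Single oral dose given to female C3H/HeN mice. Active principle was measured in urine over 0–24 h, and Cmax, Tmax and urine AUC0–24 were derived from the concentration profiles. The 7.7 mg/kg dose was given as a suspension. Values are means with SD for groups of three mice, or five at 7.7 mg/kg.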

The subject of data set [8] is Mus musculus. Put plainly: Tmax in C3H/HeN mouse assessed as compound 4 level at 10 mg/kg, po administered as single dose by LC-MS method. As to conditions: in vivo. In kind it is ADME, organism-based. Summed up:
as §2

Data set [9] is described as follows: Stability of the compound assessed as half life for human Caco2 cells phosphatase mediated compound hydrolysis at 62.5 uM by LC-MS method. In kind it is ADME, cell-based. As to conditions: Caco-2 cells. Summed up:
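Prodrug in Dulbecco's Modified Eagle's Medium (62.5 µM) applied to the apical chamber of the Caco-2 system. Unchanged prodrug was monitored by LC-MS, and t1/2 was calculated from remaining prodrug concentration versus incubation time.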

Data set [10] has as its system Mus musculus. Put plainly: Cmax in C3H/HeN mouse assessed as compound 4 level at 10 mg/kg, po administered as single dose by LC-MS method. It is filed as ADME, organism-based. The arrangement: dose 10 mg/kg, route oral. Particulars: in vivo. Summed up: as §2
Data set [11] can be described thus: Stability in fasted state simulated gastric fluid assessed as parent compound remaining in absence of pancreatin after 2 hrs. Particulars: fasted state simulated gastric fluid without pancreatin; read-out: Stability. It is filed as ADME, tissue-based, Stomach.
The nature of data set [12]: Thermodynamic solubility of the compound in 50 mM pH 6.5 phosphate buffer by LC-MS method. It is filed as physicochemical. Particulars: read-out: Therm_solubility. Summed up: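 Thermodynamic solubility determined in phosphate buffer (50 mM, pH 6.5).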
Data set [13] can be described thus: Stability in simulated gastric fluid assessed as parent compound remaining in absence of pepsin after 2 hrs. In kind it is ADME, tissue-based, Stomach. As to conditions: simulated gastric fluid without pepsin; read-out: Stability. Put shortly:
as §1

The nature of data set [14]: Stability in water assessed as parent compound remaining in absence of pepsin after 2 hrs. It is filed as physicochemical. As to conditions: read-out: Stability. Put shortly:
as §1

Data set [15] is described as follows: Stability in buffer simulated gastric fluid assessed as parent compound remaining in absence of pepsin after 2 hrs. Particulars: buffer simulated gastric fluid without pepsin.
The nature of data set [16]: AUC (0 to 24 hrs) in C3H/HeN mouse urine assessed as compound 5 level at 10 mg/kg, po administered as single dose by LC-MS method. Particulars: in vivo. It is filed as ADME, organism-based. Details: time < 24 hr, dose 10 mg/kg, route oral. Put shortly:
as §2

The subject of data set [17] is Mus musculus. The experiment in a line: Tmax in C3H/HeN mouse assessed as compound 5 level at 10 mg/kg, po administered as single dose by LC-MS method. In kind it is ADME, organism-based. Particulars: in vivo. Summed up: as §2
The subject of data set [18] is Mus musculus. Put plainly: Cmax in C3H/HeN mouse assessed as compound 5 level at 10 mg/kg, po administered as single dose by LC-MS method. It is filed as ADME, organism-based. The arrangement: dose 10 mg/kg, route oral. As to conditions: in vivo. Summed up:
as §2

Data set [19] can be described thus: Drug metabolism in human Caco2 cells assessed as active parent compound level in basolateral side at 62.5 uM applied at apical compartment measured after 60 mins by LC-MS method. In kind it is ADME, cell-based. As to conditions: caco-2, 1 h. Put shortly: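 Caco-2 monolayer. Test article in Dulbecco's Modified Eagle's Medium at 62.5 µM was applied to the apical chamber. After 60 min, the active principle that had accumulated in the basal receiver chamber was quantified.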

Structures are written as SMILES.

As for `N#Cc1ccc(-c2ccc(O[C@H]3O[C@H](CO)[C@@H](OP(=O)([O-])[O-])[C@H](O)[C@@H]3O)c(Cl)c2)cc1.[Na+].[Na+]`, the remaining at 2 h in data set [1], in [2], in data set [3], in [4], in data set [5] and in data set [6] was above 80% throughout. Besides, the remaining at 2 h in data set [11], in [13], in data set [14] and in data set [15] was above 80% each time. Besides, the AUC (as a rule, concentration integrated over time) in [7] amounted to 226.4 µg·h/mL. Further, the Tmax (in general, the time at which the peak concentration occurs) in the data set with Mus musculus [8] amounted to 26.4 min. The half-life (as a rule, how long it takes for the measured level to halve) at 62.5 µM in [9] came to 43 min. Moreover, in the data set with Mus musculus [10], the Cmax (usually the highest concentration seen after dosing) is 57 µg/mL. In addition, in [12], the solubility thermodynamic is above 3 mg/mL.

In the case of `N.N.O=P(O)(O)O[C@H]1[C@H](O)[C@H](O)[C@@H](Oc2ccc(-c3ccccc3)cc2)O[C@@H]1CO`, in [9], the half-life at 62.5 µM was above 60 min. The solubility thermodynamic in data set [12] came to 2.7 mg/mL.

Turning to `N#Cc1ccc(-c2ccc(O[C@H]3O[C@H](CO)[C@@H](O)[C@H](O)[C@@H]3OP(=O)([O-])[O-])c(Cl)c2)cc1.[Na+].[Na+]`, the remaining at 2 h in data set [1], in [2], in data set [3], in data set [4], in data set [5] and in [6] was above 80% in each case. For the same compound, the remaining at 2 h in data set [11], in [13], in data set [14] and in [15] was above 80% throughout. Further, the half-life at 62.5 µM in data set [9] was 13 min. Moreover, in data set [12], the solubility thermodynamic is above 3 mg/mL.

Take `N#Cc1ccc(-c2ccc(O[C@H]3O[C@H](COP(=O)([O-])[O-])[C@@H](O)[C@H](O)[C@@H]3O)c(Cl)c2)cc1.[Na+].[Na+]`: the remaining at 2 h in data set [1], in [2], in data set [3], in data set [4], in [5] and in [6] was above 80% throughout. Also, the remaining at 2 h in data set [11], in data set [13], in [14] and in data set [15] was above 80% in each case. In addition, the half-life at 62.5 µM in data set [9] is 48 min. For the same compound, the solubility thermodynamic in data set [12] was above 3 mg/mL.

Consider `N.N.O=P(O)(O)O[C@@H]1[C@@H](Oc2ccc(-c3ccccc3)cc2)O[C@H](CO)[C@@H](O)[C@@H]1O`, for which the half-life at 62.5 µM in data set [9] worked out at 12 min. Besides, the solubility thermodynamic in [12] is above 3 mg/mL.

Turning to `N.N.O=P(O)(O)O[C@@H]1[C@H](O)[C@@H](Oc2ccc(-c3ccccc3)cc2)O[C@H](CO)[C@H]1O`, in [9], the half-life at 62.5 µM was 13 min. Further, in data set [12], the solubility thermodynamic was above 3 mg/mL.

In the case of `N.N.O=P(O)(O)OC[C@H]1O[C@H](Oc2ccc(-c3ccccc3)cc2)[C@@H](O)[C@@H](O)[C@@H]1O`, the half-life at 62.5 µM in data set [9] is above 60 min. Moreover, in data set [12], the solubility thermodynamic is above 3 mg/mL.

Consider `N.N.O=[N+]([O-])c1ccc2c(c1)CCN2c1ccc(O[C@H]2O[C@H](COCOP(=O)(O)O)[C@@H](O)[C@H](O)[C@@H]2O)cc1`, for which the AUC in data set [16] was found to be 24.6 µg·h/mL. Further, the Tmax in the data set on Mus musculus [17] was found to be 180 min. Besides, the Cmax with Mus musculus [18] is 4.5 µg/mL. Moreover, the Drug metabolism result in data set [19] is on record as “Dose-dependent effect”. In data set [9], the half-life at 62.5 µM turned out to be 11 min. In addition, the solubility thermodynamic in data set [12] is above 3 mg/mL.

For the compound `N#Cc1ccc(-c2ccc(O[C@H]3O[C@H](CO)[C@@H](O)[C@H](OP(=O)([O-])[O-])[C@@H]3O)c(Cl)c2)cc1.[Na+].[Na+]`, the AUC in data set [7] turned out to be 103.9 µg·h/mL. The Tmax with Mus musculus [8] was found to be 54 min. Further, the Drug metabolism entry in data set [19] was “Dose-dependent effect”. Further, the half-life at 62.5 µM in data set [9] was 12 min. Further, the Cmax with Mus musculus [10] worked out at 40.7 µg/mL. The solubility thermodynamic in [12] was above 3 mg/mL.
